Assay outcomes as filed in PubChem BioAssay.
SMARCA2 act: SMARCA2 (BRM) function activators, primary screen, cell-based, luminescence, high throughput. MG213 cells, MMTV-luciferase reporter, dexamethasone, overnight. activation, % at 9.1 µM. hit rate 1% among 370,000; in the data active = activation above about 7.8%;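 also: 0% = vehicle wells and 100% = reference activator wells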
ATG4B inhibitor: ATG4B protease inhibitors, primary screen, biochemical, fluorescence, uHTS; AID 504462, 2011; hit rate 0.51% among 340,000; inhibition, % at 8.33 µM; ATG4B cleavage of LC3-PLA2, NBD-HPC fluorescence, 1 h; in the data active = inhibition above about 40%
MPTP inh: mitochondrial permeability transition pore inhibitors, primary screen, biochemical, isolated mouse mitochondria, absorbance. Ca2+ swelling absorbance, 30 min. inhibition, % at 10 µM. hit rate 1.4% among 360,000. AID 602449, 2012;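 active = inhibition of 50% or more, scaled per plate between neutral and stimulator controls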;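 also: 0% = DMSO wells given calcium and 100% = 1 mM EGTA wells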
MC4R ag barr: MC4R agonists recruiting beta-arrestin, primary screen, cell-based, luminescence, agonist arm of biased-ligand search. U2OS MC4R beta-arrestin complementation; percent of melanotan II response, DMSO zero. activation, % at 8.9 µM. hit rate 0.98% among 360,000. AID 540308, 2011;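 active = activation above a per-plate cutoff, the mean activation of sample wells on that plate plus 3 SD, cut at about 8% in these data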
Target sequence (P32245 whole entry, looked up): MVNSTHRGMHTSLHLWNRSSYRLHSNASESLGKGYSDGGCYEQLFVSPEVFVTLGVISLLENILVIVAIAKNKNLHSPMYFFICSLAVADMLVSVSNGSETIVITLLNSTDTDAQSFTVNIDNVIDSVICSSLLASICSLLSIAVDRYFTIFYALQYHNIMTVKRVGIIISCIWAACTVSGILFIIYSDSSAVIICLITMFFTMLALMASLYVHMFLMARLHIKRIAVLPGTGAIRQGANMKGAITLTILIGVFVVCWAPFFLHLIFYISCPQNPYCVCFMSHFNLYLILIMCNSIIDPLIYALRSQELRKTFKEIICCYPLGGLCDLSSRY
MC4R antagonist: MC4R antagonists of cAMP signaling, primary screen, cell-based, TR-FRET, antagonist arm of biased-ligand search. Melanocortin receptor 4 (Homo sapiens), P32245. MC4R-expressing cells, MTII-stimulated cAMP, LANCE TR-FRET. inhibition, % at 6.5 µM. hit rate 0.48% among 360,000. AID 540295, 2011;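 active = inhibition above its plate's cutoff, the mean of tested wells on that plate plus 3 SD, cut at about 29% in these data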;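 also: 0% = Melanotan II alone and 100% = Melanotan II plus saturating MCL0020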
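Material: human MC4R-expressing U2OS cells. Probe or stimulus: Melanotan II challenge. Dosing: 6.5 µM single dose. Times: 30-min compound, 1-h challenge, 1-h detection, room temperature. Technique: TR-FRET with Eu-cAMP and labeled anti-cAMP, 671 nm. Replication: singlicate.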
U2OS cAMP counter: nonselective cAMP signaling inhibitors, parental cells, counter-screen for MC4R biased antagonist project, cell-based, TR-FRET, U2OS, forskolin, triplicate; shares compounds with MC4R antagonist; LANCE TR-FRET; inhibition, % at 6.5 µM; hit rate 26% among 1,600; AID 602193, 2012;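 active = mean inhibition over triplicates above the low-control well mean plus 3 SD, set per campaign, cut at about 13% in these data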;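 also: signal is single emission at 671 nm which falls as cellular cAMP rises; 0% = forskolin-stimulated wells and 100% = buffer without forskolin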
MC4R cAMP antag: MC4R cAMP antagonists, retest, confirmation, cell-based, TR-FRET; inhibition, % at 6.5 µM; MC4R-expressing cells, MTII-stimulated cAMP; AID 602195, 2012; hit rate 27% among 1,600; shares compounds with MC4R antagonist; in the data active = inhibition above about 29%;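 also: 0% = agonist stimulated wells alone and 100% = agonist stimulated wells plus saturating reference antagonist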
MPTP counter: fluorescence retest of MPTP screen hits in isolated mitochondria, single concentration; membrane potential, Rhodamine 123 fluorescence; inhibition, % at 10 µM; AID 624504, 2012; hit rate 78% among 5,000; shares compounds with MPTP inh; in the data active = inhibition above about 22%;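 also: 0% = DMSO vehicle and 100% = positive control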
MPTP swell DR: mitochondrial permeability transition pore inhibitors, dose response, biochemical, absorbance, uHTS hits | IC50, µM | hit rate 58% among 780 | shares compounds with MPTP inh | isolated mitochondria swelling; in the data active = IC50 below about 20 µM
MPTP counter DR: fluorescent counter-screen in isolated mitochondria, dose response, counter-screen for MPTP inhibitor project, biochemical, fluorescence, uHTS hits | shares compounds with MPTP inh | isolated mitochondria counterscreen, fluorescence read-out | IC50, µM | hit rate 49% among 780; in the data active = IC50 below about 80 µM
SMARCA2 act conf: SMARCA2 (BRM) function activators, confirmation, cell-based, luminescence, triplicate; shares compounds with SMARCA2 act; hit rate 30% among 3,500; MG213 cells, MMTV-luciferase with dexamethasone, overnight; MG213 cells expressing E1A, Rb sequestered; DMSO wells 0%, reference activator 100%; activation, % at 9.1 µM;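 active = activation above its plate's cutoff, the mean activation of tested wells plus 3 SD, cut at about 7.9% in these data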
VP16 Luc act: GAL4-VP16 luciferase reporter activation, counter-screen for SMARCA2 (BRM) activator project, cell-based, pG5luc, luminescence, high throughput | shares compounds with SMARCA2 act | HEK293 GAL4-VP16 pG5luc reporter; scaled: DMSO wells 0%, SAHA wells 100% | activation, % at 9.1 µM | hit rate 41% among 3,500 | AID 686939, 2013;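 active = activation above the solvent-only control well mean plus 3 SD, averaged across control plates, cut at about 5.2% in these data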
* = called active by the depositor. Only some compounds are listed: those with a hit (about 4.1% of all), similar ones and a draw of the others.

`CC(C)(C)CC(C)(C)c1ccc(O)c(Cc2ccc(Cl)cc2Cl)c1` gave SMARCA2 act -1, ATG4B inhibitor 0, MPTP inh 95*, MC4R ag barr 2, MC4R antagonist 44*, U2OS cAMP counter 0, MC4R cAMP antag 16, MPTP counter 5, MPTP swell DR inactive and MPTP counter DR 6.4*.
For Nc1nnc(-c2ccc(Cl)cc2Cl)s1 the results were SMARCA2 act 12*, ATG4B inhibitor 2, MPTP inh -1, MC4R ag barr -2, MC4R antagonist 30*, U2OS cAMP counter 2, MC4R cAMP antag 2, SMARCA2 act conf 6 and VP16 Luc act 8.2*.
For CC1CCCN(c2nc(-c3cccnc3)nc3scc(-c4ccccc4)c23)C1 (stereo not given) the results were SMARCA2 act 1, ATG4B inhibitor -2, MPTP inh 73*, MC4R ag barr 0, MC4R antagonist 37*, U2OS cAMP counter 0, MC4R cAMP antag 21, MPTP counter -2, MPTP swell DR 7* and MPTP counter DR >80.
Screening O=C(COC(=O)c1ccccc1C(=O)c1ccc(Cl)c([N+](=O)[O-])c1)NC1CCCCCC1 returned SMARCA2 act 9.4*, ATG4B inhibitor -9, MPTP inh 11, MC4R ag barr -3, MC4R antagonist 64*, U2OS cAMP counter 12, MC4R cAMP antag 31*, SMARCA2 act conf -13 and VP16 Luc act -1.
Screening COC(=O)C1=C(C)N(Cc2ccccc2C(F)(F)F)C(=NCc2ccc(OC)cc2)NC1c1ccc(C(F)(F)F)cc1 (stereo not given) returned SMARCA2 act -5.
Screening O=C1/C(=C/c2ccccn2)SC(=S)N1c1ccc(O)cc1 returned SMARCA2 act -2, ATG4B inhibitor -6, MPTP inh 2, MC4R ag barr 2 and MC4R antagonist 11.
Screening CN(C)S(=O)(=O)c1ccc(-c2csc(N/N=C/c3ccc(O)cc3)n2)cc1 returned SMARCA2 act -8, ATG4B inhibitor 6, MPTP inh 58*, MC4R ag barr 9.8*, MC4R antagonist 32*, U2OS cAMP counter 1, MC4R cAMP antag 29* and MPTP counter 43*.
`O=[N+]([O-])c1cc(S(=O)(=O)C(F)(F)F)ccc1Sc1nc2ccccc2[nH]1` gave SMARCA2 act 4, ATG4B inhibitor 10, MPTP inh 57*, MC4R ag barr -1, MC4R antagonist 30*, U2OS cAMP counter 6, MC4R cAMP antag 40* and MPTP counter 91*.
`C[C@@H]1ON(C)[C@H]2C[C@H]3c4[nH]c5cccc(-c6ccccc6F)c5c4CCN3C(=O)[C@@H]12` gave SMARCA2 act 0.
For CC(C)(C)CC(=O)Nc1nnc(C(F)(F)F)s1 the results were SMARCA2 act -5, ATG4B inhibitor 4, MPTP inh -4, MC4R ag barr -1 and MC4R antagonist 4.
For COc1cccc(N2CCN(c3ncnc4c3[nH]c3ccc(F)cc34)CC2C)c1 (stereo not given) the results were SMARCA2 act -10, ATG4B inhibitor -10, MPTP inh 100*, MC4R ag barr 22*, MC4R antagonist 40*, U2OS cAMP counter 26*, MC4R cAMP antag 51* and MPTP counter 93*.
Screening CC(=O)NCCNC(=O)c1ccc(Cn2c(=O)[nH]c3ccsc3c2=O)cc1 returned SMARCA2 act 2, ATG4B inhibitor 7, MPTP inh 0, MC4R ag barr 1 and MC4R antagonist 21.
Cc1nc(SCC(=O)Nc2nc3ccccc3s2)c(C#N)c(C)c1C was read as SMARCA2 act -10, ATG4B inhibitor -17, MPTP inh 4, MC4R ag barr -1 and MC4R antagonist 9.
O=C(CS(=O)c1ccc(C(F)(F)F)cc1[N+](=O)[O-])Oc1ccc(Cl)cc1 (stereo not given) was read as SMARCA2 act 11*, ATG4B inhibitor 1, MPTP inh 4, MC4R ag barr 3, MC4R antagonist 33*, U2OS cAMP counter 9, MC4R cAMP antag 28, SMARCA2 act conf 14* and VP16 Luc act 0.
For COC(=O)C1CN(Cc2cn(CCC3OCCO3)nn2)CCS(=O)(=O)N1Cc1ccc(Cl)cc1 (stereo not given) the results were SMARCA2 act -5.
For O=C(CCc1ccccc1)N[C@H]1[C@@H](OC(=O)c2cccnc2)CCC[C@@]12C(=O)N(Cc1ccccc1)c1ccccc12 the results were SMARCA2 act -6.
`CN(CCC#N)C(=O)COC(=O)c1ccccc1C(=O)c1ccc(Cl)c([N+](=O)[O-])c1` gave SMARCA2 act 9.5*, ATG4B inhibitor -7, MPTP inh -1, MC4R ag barr -4, MC4R antagonist 33*, U2OS cAMP counter 24*, MC4R cAMP antag 5, SMARCA2 act conf -10 and VP16 Luc act 3.
For Cc1cccc(Cn2ncc(Cl)c(Cl)c2=O)c1 the results were SMARCA2 act 10*, ATG4B inhibitor 0, MPTP inh 0, MC4R ag barr -2, MC4R antagonist 37*, U2OS cAMP counter 32*, MC4R cAMP antag 50*, SMARCA2 act conf -3 and VP16 Luc act 0.
